Experimental data: article PMC248471 (Biological Procedures Online, 2003)
Read-outs that look alike come from different tables or passages of the source. No end group written: not given here.

Tests used:
recombinant human HSP72 [1] = target: T1, recombinant human HSP72 (Homo sapiens, UniProt P0DMV8); assay: BIAcore SPR kinetic analysis of peptide binding to immobilized HSP72; conditions: pH 7.4, read-out: ka (on rate)
Summary of the method: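 Recombinant human HSP72 dialysed into 10 mM sodium acetate pH 5.0 and covalently coupled to a CM5 chip at about 10,000 RU. Peptides were dissolved in running buffer (HBS-P pH 7.4, 2.5 mM Mg acetate, 2.5 mM ATP) and injected at 25 to 200 μM. Sensorgrams were reference-channel subtracted without regeneration, then globally fitted to a 1:1 Langmuir model and judged by Chi2 and residuals.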

recombinant human HSP72 [2] = target: T1, recombinant human HSP72; assay: BIAcore SPR peptide binding to high-density immobilized HSP72; conditions: for binding to HSP72 (sensorgram pattern): 1 mM peptide, high HSP72 immobilization density (20,000 RU), data not shown, see reference [15]
[3] = system: MV RNP (parent Ed-MV and 4D variant); assay type: cell-based, measles virus; conditions: recombinant virus with 4D-substituted motif; unpublished data
[4] = system: CDV transcription and genome replication; assay: CDV viral transcription and genome replication, HSP72 responsiveness; assay type: cell-based, canine distemper virus (Onderstepoort strain); conditions: Onderstepoort CDV N protein (YSDKELL); unpublished observation
[5] = system: MV transcription and genomic replication; conditions: ref [15], cited from earlier work
[6] = system: viral RNP transcriptional activity; conditions: ATP-dependent association with CDV and MV RNP; ref [10]-[13]; cited from earlier work
IgG = assay: BIAcore SPR peptide binding to irrelevant ligand; conditions: irrelevant ligand IgG immobilized; data not shown, see reference [15]
MV RNP-HSP72 interaction = assay: Peptide competitive inhibition of MV RNP-HSP72 interaction; assay type: binding, human HSP72; measles virus RNP

T1 sequence (P0DMV8 whole entry): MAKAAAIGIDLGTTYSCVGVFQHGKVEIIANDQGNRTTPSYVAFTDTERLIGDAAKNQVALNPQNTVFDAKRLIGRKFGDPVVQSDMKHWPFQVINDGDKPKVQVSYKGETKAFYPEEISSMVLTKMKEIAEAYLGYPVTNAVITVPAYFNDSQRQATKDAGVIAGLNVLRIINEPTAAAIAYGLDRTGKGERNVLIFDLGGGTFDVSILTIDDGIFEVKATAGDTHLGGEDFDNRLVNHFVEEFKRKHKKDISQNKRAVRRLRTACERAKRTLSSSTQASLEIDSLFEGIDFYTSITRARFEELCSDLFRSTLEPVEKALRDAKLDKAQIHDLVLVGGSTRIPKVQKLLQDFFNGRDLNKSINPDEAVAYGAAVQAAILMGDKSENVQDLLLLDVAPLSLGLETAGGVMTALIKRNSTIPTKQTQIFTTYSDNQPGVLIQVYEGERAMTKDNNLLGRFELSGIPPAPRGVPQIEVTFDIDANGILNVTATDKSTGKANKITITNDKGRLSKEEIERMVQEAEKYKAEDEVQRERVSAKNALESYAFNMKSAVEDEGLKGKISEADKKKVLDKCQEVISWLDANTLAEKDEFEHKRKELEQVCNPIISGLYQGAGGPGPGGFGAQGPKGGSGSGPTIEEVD

Compound: CC[C@H](C)[C@H](NC(=O)[C@@H]1CCCN1C(=O)[C@@H](NC(=O)[C@H](CC(=O)O)NC(=O)[C@@H](NC(=O)[C@@H](N)CC(=O)O)[C@@H](C)O)[C@@H](C)O)C(=O)N[C@H](C(=O)N[C@@H](Cc1ccc(O)cc1)C(=O)N[C@@H](CC(N)=O)C(=O)N[C@@H](CC(=O)O)C(=O)N[C@@H](CCCNC(=N)N)C(=O)N[C@@H](CC(N)=O)C(=O)N[C@@H](CC(C)C)C(=O)N[C@@H](CC(C)C)C(=O)N[C@@H](CC(=O)O)C(=O)O)C(C)C [N, DTDTPIVYNDRNLLD]
- kon (recombinant human HSP72 [1]): 357 M⁻¹ s⁻¹
- dissociation rate from HSP72, faster in 2.5 mM than in 0.1 mM ATP (recombinant human HSP72 [2]; 400 μM N peptide, 20,000 RU HSP72, HBS-P, 2.5 mM magnesium acetate): 3 times

Compound: DTDTPIVYNDRDLLD [Peptide N4D, DTDTPIVYNDRDLLD]
- kon (recombinant human HSP72 [1]): 7 M⁻¹ s⁻¹

Compound: DTDTPIVYNDRDPLD [Peptide N3P4D, DTDTPIVYNDRDPLD]
- kon (recombinant human HSP72 [1]): 14 M⁻¹ s⁻¹

Compound: HSP72: 72 kDa heat shock protein; major inducible member of the 70kDa family
- functional HSP72 responsiveness of 4D virus variant [3]: loss of functional HSP72 responsiveness
- HSP72 responsiveness in viral transcription and genome replication [4]: retains HSP72 responsiveness
- stimulation of viral transcriptional activity (CAT reporter) ([5]; HSP72 added by transfection, wild type MV N): 2-3 fold
- response to HSP72 supplementation (CAT reporter) ([5]; N protein with C-terminal 3P4D substitutions): lack a response
- response to HSP72 supplementation (CAT reporter) ([5]; N protein with C-terminal 4D substitution): lack a response
- effect of HSP72 association on RNP [6]: increased RNP transcriptional activity

Compound: STSRHKKLMFKTEGP [p53]
- binding to HSP72 (sensorgram pattern) (recombinant human HSP72 [2]): progressive rise in signal observed over time
- signal over bulk shift on IgG (IgG): signal over bulk shift was not observed

Compound: YGSLPQKAQRPQDEN [MBP]
- inhibition of RNP binding to HSP72 (MV RNP-HSP72 interaction; 400 μM peptide, MV RNP representing 1 nM N protein, maximal sensorgram response): 18%
- level of inhibition of RNP-HSP72 binding, comparison (MV RNP-HSP72 interaction; 400 mM (so in the source) MBP peptide vs 5 μM N peptide): comparable to that using only 5 μM N peptide
- binding to HSP72 (sensorgram pattern) (recombinant human HSP72 [2]): identical sensorgrams were obtained with 1 mM peptide solution and flow channels containing no ligand or flow channels containing either HSP72 or irrelevant protein (i.e., IgG) as ligand
